Test results taken from ChEMBL document CHEMBL1154321, “Benzoxazole piperidines as selective and potent somatostatin receptor subtype 5 antagonists” (Bioorg Med Chem Lett, 2009).
In brackets after ≈: the same amount, converted by molar mass.

How the values were obtained:
[1] = target: Somatostatin receptor type 5 (Homo sapiens, UniProt P35346); assay: Displacement of SST14 from human recombinant SST5 receptor expressed in CHO cells by radioligand binding assay; format: cell-based
How it was run: (§1)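 Membranes prepared by sonication from cells expressing the SST receptor subtype, incubated with radiolabeled 11-Tyr SST-14 tracer and test compound at varying concentrations; non-labeled SST-14 defined non-specific binding. Incubation stopped by glass-fiber filtration, bound radioactivity counted; IC50 for half-maximal binding inhibition estimated and Ki derived.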

[2] = target: Somatostatin receptor type 2 (Homo sapiens, UniProt P30874); assay: Displacement of SST14 from human recombinant SST2 receptor; how it was run: as §1
[3] = target: Somatostatin receptor type 3 (Homo sapiens, UniProt P32745); assay: Displacement of SST14 from human recombinant SST3 receptor; how it was run: as §1
[4] = target: Somatostatin receptor type 4 (Homo sapiens, UniProt P31391); assay: Displacement of SST14 from human recombinant SST4 receptor; how it was run: as §1
[5] = Solubility in phosphate buffer at pH 6.5 by lyophilization solubility assay; format: physicochemical
How it was run: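 Lyophilized DMSO stock solutions redissolved in 50 mM phosphate buffer, pH 6.5; solubility read spectrophotometrically.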

[6] = sPermeability by PAMPA; format: ADME; settings: read-out: permeability
How it was run: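 Parallel artificial membrane permeation; Pe categorized as low (<0.1), medium (0.1–1.0) or high (>1.0).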

[7] = Octanol-TAPSO partition coefficient, log D at pH 7.4 by spectrophotometry; format: physicochemical; settings: octanol/TAPSO buffer
How it was run: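 Spectrophotometric log D in 1-octanol/50 mM TAPSO buffer, pH 7.4, containing 5% (v/v) DMSO.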

[8] = Dissociation constant, pKa by spectrophotometry; format: physicochemical
[9] = Clearance in Wistar rat administered as single dose; format: ADME, organism-based; settings: in vivo
[10] = Volume of distribution at steady state in Wistar rat administered as single dose; format: ADME, organism-based; settings: in vivo, read-out: Vdss
[11] = Terminal half-life in Wistar rat administered as single dose; format: ADME, organism-based; settings: in vivo, read-out: beta t1/2 (converted)
[12] = Oral bioavailability in Wistar rat administered as single dose; format: ADME, organism-based; settings: in vivo
Histamine H1 receptor = Histamine H1 receptor (Homo sapiens, UniProt P35367); assay: Binding affinity to human histamine H1 receptor
Homo sapiens = organism: Homo sapiens; assay: Selectivity ratio of Ki for human histamine H1 receptor to Ki for human SST5 receptor
[13] = target: 5-hydroxytryptamine receptor 2B (Homo sapiens, UniProt P41595); assay: Binding affinity to human 5HT2B receptor
[14] = target: Voltage-gated inwardly rectifying potassium channel KCNH2 (Homo sapiens, UniProt Q12809); assay: (§2) Inhibition of human ERG expressed in CHO cells by patch clamp technique; format: cell-based
hERG (KCNH2) = hERG (KCNH2) (Homo sapiens, UniProt Q12809); assay: as §2; format: cell-based; settings: human, CHO cells expressing human ERG
[15] = target: Somatostatin receptor type 1 (Homo sapiens, UniProt P30872); assay: Displacement of SST14 from human recombinant SST1 receptor; how it was run: as §1
Chain of Somatostatin receptor type 1 (P30872 whole entry): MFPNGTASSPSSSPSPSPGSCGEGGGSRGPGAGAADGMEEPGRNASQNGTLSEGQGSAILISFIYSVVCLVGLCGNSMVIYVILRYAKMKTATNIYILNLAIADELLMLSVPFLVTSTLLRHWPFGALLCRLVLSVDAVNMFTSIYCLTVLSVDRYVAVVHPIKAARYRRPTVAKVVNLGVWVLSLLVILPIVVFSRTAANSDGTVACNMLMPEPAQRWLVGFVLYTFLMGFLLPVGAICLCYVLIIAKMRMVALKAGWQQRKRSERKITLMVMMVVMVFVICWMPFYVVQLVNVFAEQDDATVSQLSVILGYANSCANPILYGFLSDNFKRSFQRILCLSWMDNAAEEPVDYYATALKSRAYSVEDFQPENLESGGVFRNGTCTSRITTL

Chain of Somatostatin receptor type 5 (P35346 whole entry): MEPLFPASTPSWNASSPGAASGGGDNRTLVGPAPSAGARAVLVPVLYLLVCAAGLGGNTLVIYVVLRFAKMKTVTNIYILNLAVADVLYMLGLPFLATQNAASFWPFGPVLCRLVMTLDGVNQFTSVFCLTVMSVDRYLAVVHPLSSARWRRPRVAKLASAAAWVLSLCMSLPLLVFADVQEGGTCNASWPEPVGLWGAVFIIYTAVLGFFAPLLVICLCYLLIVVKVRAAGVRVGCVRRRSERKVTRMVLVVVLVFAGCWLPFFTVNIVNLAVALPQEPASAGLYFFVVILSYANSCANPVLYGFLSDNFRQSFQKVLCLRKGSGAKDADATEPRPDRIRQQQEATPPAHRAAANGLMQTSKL
Chain of 5-hydroxytryptamine receptor 2B (P41595 whole entry): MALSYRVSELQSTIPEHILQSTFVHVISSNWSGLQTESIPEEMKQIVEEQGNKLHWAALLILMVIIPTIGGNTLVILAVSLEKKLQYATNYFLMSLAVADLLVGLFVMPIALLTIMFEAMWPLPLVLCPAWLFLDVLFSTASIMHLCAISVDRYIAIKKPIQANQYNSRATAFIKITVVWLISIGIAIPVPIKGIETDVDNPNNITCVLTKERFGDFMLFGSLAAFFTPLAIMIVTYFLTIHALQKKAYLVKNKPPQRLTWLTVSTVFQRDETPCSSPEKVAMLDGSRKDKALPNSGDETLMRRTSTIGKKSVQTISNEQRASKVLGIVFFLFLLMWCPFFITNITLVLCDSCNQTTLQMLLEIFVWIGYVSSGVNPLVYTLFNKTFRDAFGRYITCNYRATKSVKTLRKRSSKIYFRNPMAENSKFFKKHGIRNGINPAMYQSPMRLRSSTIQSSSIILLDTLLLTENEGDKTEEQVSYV
Chain of Somatostatin receptor type 2 (P30874 whole entry): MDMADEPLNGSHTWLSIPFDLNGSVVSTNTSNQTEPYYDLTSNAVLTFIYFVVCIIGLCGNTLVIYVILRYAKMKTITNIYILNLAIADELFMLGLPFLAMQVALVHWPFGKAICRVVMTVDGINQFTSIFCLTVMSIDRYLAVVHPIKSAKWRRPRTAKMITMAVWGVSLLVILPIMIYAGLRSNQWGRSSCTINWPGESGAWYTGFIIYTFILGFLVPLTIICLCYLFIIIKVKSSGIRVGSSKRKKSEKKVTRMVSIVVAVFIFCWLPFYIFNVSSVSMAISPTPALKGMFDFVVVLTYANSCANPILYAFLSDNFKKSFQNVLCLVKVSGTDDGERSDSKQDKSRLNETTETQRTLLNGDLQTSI
Chain of Somatostatin receptor type 3 (P32745 whole entry): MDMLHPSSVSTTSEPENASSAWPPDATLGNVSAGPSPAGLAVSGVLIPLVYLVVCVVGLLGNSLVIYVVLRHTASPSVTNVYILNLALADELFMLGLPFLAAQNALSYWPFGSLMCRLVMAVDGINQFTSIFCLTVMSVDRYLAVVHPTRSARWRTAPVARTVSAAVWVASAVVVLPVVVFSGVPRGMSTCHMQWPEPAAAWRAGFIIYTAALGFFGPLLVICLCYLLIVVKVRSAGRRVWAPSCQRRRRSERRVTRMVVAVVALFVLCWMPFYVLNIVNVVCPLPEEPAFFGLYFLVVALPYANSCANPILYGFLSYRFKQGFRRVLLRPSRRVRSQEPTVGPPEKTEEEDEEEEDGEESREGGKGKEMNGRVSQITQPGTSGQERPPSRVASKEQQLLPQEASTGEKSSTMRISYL
Chain of Histamine H1 receptor (P35367 whole entry): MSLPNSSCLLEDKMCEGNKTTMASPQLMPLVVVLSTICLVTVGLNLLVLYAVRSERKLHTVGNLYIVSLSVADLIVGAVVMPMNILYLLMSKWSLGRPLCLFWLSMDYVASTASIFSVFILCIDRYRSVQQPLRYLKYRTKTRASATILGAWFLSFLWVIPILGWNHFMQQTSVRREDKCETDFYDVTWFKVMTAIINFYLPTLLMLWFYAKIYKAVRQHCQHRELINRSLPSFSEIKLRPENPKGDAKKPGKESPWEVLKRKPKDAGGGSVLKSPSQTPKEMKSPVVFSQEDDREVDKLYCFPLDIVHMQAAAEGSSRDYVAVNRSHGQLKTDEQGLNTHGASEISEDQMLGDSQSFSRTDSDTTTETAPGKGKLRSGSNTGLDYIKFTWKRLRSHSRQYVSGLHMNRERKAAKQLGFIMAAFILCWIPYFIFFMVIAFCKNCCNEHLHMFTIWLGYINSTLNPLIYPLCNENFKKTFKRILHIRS
Chain of Somatostatin receptor type 4 (P31391 whole entry): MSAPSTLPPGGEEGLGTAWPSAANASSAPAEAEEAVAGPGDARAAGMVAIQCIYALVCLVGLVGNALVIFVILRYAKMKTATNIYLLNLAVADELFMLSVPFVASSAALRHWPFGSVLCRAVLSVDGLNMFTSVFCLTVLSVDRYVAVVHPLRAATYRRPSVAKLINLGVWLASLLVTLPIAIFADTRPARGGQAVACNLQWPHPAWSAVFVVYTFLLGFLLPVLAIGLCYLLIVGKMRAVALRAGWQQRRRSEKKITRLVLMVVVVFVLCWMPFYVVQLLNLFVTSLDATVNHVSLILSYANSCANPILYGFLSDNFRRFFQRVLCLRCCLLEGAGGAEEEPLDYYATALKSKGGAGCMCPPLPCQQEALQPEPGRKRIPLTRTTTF
Chain of Voltage-gated inwardly rectifying potassium channel KCNH2 (Q12809 whole entry): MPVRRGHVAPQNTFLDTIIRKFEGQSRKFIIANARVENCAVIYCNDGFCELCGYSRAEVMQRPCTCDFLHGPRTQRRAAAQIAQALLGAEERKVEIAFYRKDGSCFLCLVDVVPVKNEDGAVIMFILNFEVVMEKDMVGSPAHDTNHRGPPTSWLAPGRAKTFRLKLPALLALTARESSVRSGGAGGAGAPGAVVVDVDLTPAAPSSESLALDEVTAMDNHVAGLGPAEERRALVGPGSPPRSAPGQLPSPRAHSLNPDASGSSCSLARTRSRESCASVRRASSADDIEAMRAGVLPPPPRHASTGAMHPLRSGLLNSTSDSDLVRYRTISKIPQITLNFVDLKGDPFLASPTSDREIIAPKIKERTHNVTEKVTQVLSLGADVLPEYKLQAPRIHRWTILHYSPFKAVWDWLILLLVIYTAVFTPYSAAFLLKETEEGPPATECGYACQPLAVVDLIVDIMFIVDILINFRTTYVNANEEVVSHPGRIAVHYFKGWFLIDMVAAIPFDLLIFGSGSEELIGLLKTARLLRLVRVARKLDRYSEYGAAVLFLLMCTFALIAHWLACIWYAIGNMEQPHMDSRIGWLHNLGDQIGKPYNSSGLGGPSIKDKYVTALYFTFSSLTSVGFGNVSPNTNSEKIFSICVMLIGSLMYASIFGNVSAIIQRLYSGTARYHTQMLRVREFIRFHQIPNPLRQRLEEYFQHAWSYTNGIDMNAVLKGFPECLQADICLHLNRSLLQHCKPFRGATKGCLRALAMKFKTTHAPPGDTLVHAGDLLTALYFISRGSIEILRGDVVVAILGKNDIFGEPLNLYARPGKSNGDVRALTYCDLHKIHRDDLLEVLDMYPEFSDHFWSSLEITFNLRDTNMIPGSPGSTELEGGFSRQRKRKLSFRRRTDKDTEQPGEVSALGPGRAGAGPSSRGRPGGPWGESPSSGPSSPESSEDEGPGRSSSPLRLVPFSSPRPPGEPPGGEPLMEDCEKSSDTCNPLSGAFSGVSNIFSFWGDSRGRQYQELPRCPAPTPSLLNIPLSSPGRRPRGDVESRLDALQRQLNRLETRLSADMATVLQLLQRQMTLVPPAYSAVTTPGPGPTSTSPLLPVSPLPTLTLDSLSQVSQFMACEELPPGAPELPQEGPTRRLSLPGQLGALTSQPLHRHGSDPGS

Row | Structure (SMILES) | Ki [1] [nM] | Ki [2] [µM] | Ki [3] [µM] | Ki [4] [µM] | solubility [5] [µg/mL] | Papp [6] [×10⁻⁶ cm/s] | logD [7] | pKa [8] | clearance [9] [mL/min/kg] | Vd [10] [L/kg] | half-life [11] [min] | bioavailability [12] [%] | Ki (Histamine H1 receptor) [nM] | Ratio Ki (Homo sapiens) | Ki [13] [nM] | IC50 [14] [nM] | IC50 (hERG (KCNH2)) [µM] | Ki [15] [µM]
1 | CCOc1cc(CN2CCC(Nc3nc4cc(S(=O)(=O)CC)ccc4o3)CC2)ccc1OC | 196 | > 10 | > 10 | > 10 | > 530 | 1.63 | 2.13 | 8.1 | 126 | 3.8 | 24 | 6 | – | – | – | – | – | –
2 | CCOc1cc(CN2CCC(Nc3nc4cc(Cl)c(S(N)(=O)=O)cc4o3)CC2)ccc1F | 252 | > 10 | > 10 | > 10 | 32 (≈ 66.3 µM) | 2.45 | 2.78 | 7.61 | – | – | – | – | 1370 | 5.5 | > 10000 | – | – | –
3 | CCOc1cc(CN2CCC(Nc3nc4cc(C(N)=O)ccc4o3)CC2)cc(OCC)c1F | 8 | > 10 | > 10 | > 10 | 148 (≈ 324 µM) | 1.61 | 2.96 | 7.72 | 28 | 3.3 | 150 | 38 | – | – | – | 430 | – | –
4 | CCOc1cc(CN2CCC(Nc3nc4cc(S(N)(=O)=O)ccc4o3)CC2)ccc1OC | 529 | > 10 | > 10 | > 10 | > 614 | 1.64 | 1.51 | 8.05 | 103 | 8.2 | 102 | 4 | 520 | 1 | – | – | 3.5 | –
5 | CCOc1cc(CN2CCC(Nc3nc4ccccc4o3)CC2)cc(OC2CCOCC2)c1 | 199 | > 10 | > 10 | > 10 | 212 (≈ 469 µM) | 2.05 | 3.02 | 7.76 | – | – | – | – | 3600 | 18 | 94 | – | – | –
6 | CCOc1cc(CN2CCC(Nc3nc4ccccc4o3)CC2)ccc1Cl | – | > 10 | > 10 | > 10 | 44 (≈ 114 µM) | 0.49 | 3.44 | 7.63 | – | – | – | – | 266 | 2.4 | 74 | – | – | –
7 | CCOc1cc(CN2CCC(Nc3nc4cc(NS(=O)(=O)c5cn(C)cn5)ccc4o3)CC2)ccc1OC | 175 | > 10 | > 10 | > 10 | > 720 | 0.49 | 1.48 | 7.91 | 41 | 2.2 | 90 | 2 | – | – | – | – | – | –
8 | CCOc1cc(CN2CCC(Nc3nc4cc(C(=O)O)ccc4o3)CC2)cc(OCC)c1Cl | 3 | > 10 | > 10 | > 10 | 14 (≈ 29.5 µM) | 2.09 | 1.82 | – | 18 | 1.8 | 294 | 12 | – | > 200 | – | > 10000 | – | 4.5
9 | CCOc1cc(CN2CCC(Nc3nc4cc(NS(=O)(=O)c5ccccc5)ccc4o3)CC2)ccc1OC | 205 | > 10 | > 10 | > 10 | 145 (≈ 270 µM) | 2.2 | 1.93 | 7.72 | – | – | – | – | 199 | 1 | – | – | – | –
10 | CCOc1cc(CN2CCC(Nc3nc4cc(NC(=O)C5CCC5)ccc4o3)CC2)ccc1OC | 182 | > 10 | > 10 | > 10 | > 638 | 1.1 | 2.64 | – | – | – | – | – | 923 | 5.1 | > 10000 | – | – | 4.95
11 | CCOc1cc(CN2CCC(Nc3nc4cc(S(N)(=O)=O)ccc4o3)CC2)cc(OCC)c1N | – | – | – | – | 335 (≈ 684 µM) | – | 1.62 | 8.28 | – | – | – | – | 2600 | 200 | – | – | – | 1.75
12 | CCOc1cc(CN2CCC(Nc3nc4cc(S(=O)(=O)CC)ccc4o3)CC2)cc(OC2CCOCC2)c1 | 55 | > 10 | > 10 | > 10 | 183 (≈ 337 µM) | 1.75 | 3.13 | 7.55 | – | – | – | – | 38400 | 698 | – | – | – | –
13 | CCOc1cc(CN2CCC(Nc3nc4ccc(Cl)cc4o3)CC2)ccc1Cl | 239 | > 10 | > 10 | > 10 | 44 (≈ 105 µM) | 4.81 | – | – | 37 | 4.6 | 156 | 33 | – | – | – | – | – | –
14 | CCOc1cc(CN2CCC(Nc3nc4cc(Cl)c(S(N)(=O)=O)cc4o3)CC2)ccc1OC | 343 | > 10 | > 10 | > 10 | 338 (≈ 683 µM) | 1.1 | 2.67 | 7.92 | – | – | – | – | 1010 | 3 | – | – | – | –
